Shown are actives, neighbours in structure and some others; about 2% of the full set was active somewhere.
Arr AP2 block: blocks beta-arrestin peptide binding to AP2 adaptin. FITC-arrestin peptide / GST-AP2 beads, flow cytometry; AP2 beta2 appendage carries R879A mutation. inhibition, % at 10 µM. 0.31% of 340,000 active. AID 504490;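 active = inhibition above a set limit, near 3 SD of compounds lacking own fluorescence, cut at about 54% in these data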;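 note: plate controls were DMSO wells for no effect and 5 µM unlabelled arrestin peptide for full effect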
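Measured by: flow cytometry, FL1 (488/535 nm); Material: AP2 appendage R879A on GSH beads; Evaluation: percent response; Timing: pre-incubation 12 min, peptide binding 1 h, room temperature; Also added: 50 nM FITC-arrestin peptide; Medium: PBS with 0.05% Tween 20 and 0.1% BSA.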
Lipid droplet: modulators of hepatic lipid droplet formation. inhibition, % at 6.5 µM. 0.4% of 240,000 active. AML12 mouse hepatocytes, oleate lipid droplets, BODIPY imaging;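 active = lipid droplet intensity inhibited by at least 50%, with more than 500 cells counted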
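Technique: fluorescence imaging, 20x objective, two fields per well / Assay system: AML12 hepatocytes (mouse) / Measure: % inhibition of lipid droplet signal / Doses: 6.5 µM single-point dosing / Incubation: overnight exposure / Reagent: 100 µM oleic acid challenge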
TAG inh: reduces triacylglycerol accumulation in H9c2 cells; Nile Red lipid (TAG) fluorescence; cells loaded with 200 µM oleic acid; inhibition, % at 12.5 µM; 0.66% of 230,000 active; AID 651582;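 active = pattern-corrected inhibition of lipid staining of at least 50% with the nuclear-stain viability signal not falling by more than 50%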;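 note: 0% = DMSO wells and 100% = triacsin C control wells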
NTR1 ag: activates human neurotensin receptor 1 | 0.17% of 330,000 active | activation, % at 20 µM | P30989 | AID 493036 | NTR1-U2OS beta-arrestin-GFP spot imaging, agonist mode;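 active = activation at or above 40% of the spot to cytoplasm intensity ratio, with at least 20 cells analyzed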;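 note: 0% = DMSO without peptide and 100% = 100 nM NTR1 peptide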
GRK2 inh: human GRK2 inhibition via aptamer displacement; P25098; bead flow cytometry, FAM-aptamer displacement from GRK2; inhibition of aptamer binding, % at 10 µM; 0.59% of 330,000 active;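 active = inhibition of aptamer binding above 40%, roughly 3 SD of noise, on plates passing a quality check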;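 note: median bead fluorescence of bound FAM aptamer so fluorescent compounds give negative values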
Target sequence (P25098 whole entry, looked up): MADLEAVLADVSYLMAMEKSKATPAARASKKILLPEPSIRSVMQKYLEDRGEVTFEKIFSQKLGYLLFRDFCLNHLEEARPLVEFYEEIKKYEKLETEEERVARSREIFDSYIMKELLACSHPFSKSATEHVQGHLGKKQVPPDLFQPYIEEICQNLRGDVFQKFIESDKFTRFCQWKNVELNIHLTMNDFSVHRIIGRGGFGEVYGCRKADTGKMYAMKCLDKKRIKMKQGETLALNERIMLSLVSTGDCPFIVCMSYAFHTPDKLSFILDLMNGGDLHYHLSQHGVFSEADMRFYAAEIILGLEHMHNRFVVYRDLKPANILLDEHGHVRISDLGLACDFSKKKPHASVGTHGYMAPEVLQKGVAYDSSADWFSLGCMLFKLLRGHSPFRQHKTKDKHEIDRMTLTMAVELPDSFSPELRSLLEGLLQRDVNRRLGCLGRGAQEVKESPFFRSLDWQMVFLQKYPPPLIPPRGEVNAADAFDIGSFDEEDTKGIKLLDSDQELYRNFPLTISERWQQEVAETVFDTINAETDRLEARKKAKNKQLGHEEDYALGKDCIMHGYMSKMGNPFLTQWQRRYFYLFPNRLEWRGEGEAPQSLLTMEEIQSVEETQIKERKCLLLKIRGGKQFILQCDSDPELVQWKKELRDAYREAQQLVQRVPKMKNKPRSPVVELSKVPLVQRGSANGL
Beta2AR agonist: agonists of human beta-2 adrenergic receptor inducing internalization; 0.43% of 340,000 active; response, % (concentration not given with the values); P07550; Am2.2-beta2AR cells, FAP receptor internalization, flow cytometry;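 active = response above a set limit, near 3 SD of response in nonfluorescent compounds, cut at about 42% in these data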
GRK2 inh confirm: human GRK2 inhibition confirmation, cherry pick 1. shares compounds with GRK2 inh. bead-bound GRK2, FAM-aptamer displacement, flow cytometry. aptamer displacement, % at 10 µM. 4% of 2,000 active. AID 504451;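 active = aptamer displacement above 40%, near three times the noise of non-fluorescent compounds, on plates passing quality checks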;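 note: negative values mostly reflect intrinsic compound fluorescence rather than true enhancement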
FAM quench CP1: counter-screen for GRK2 aptamer inhibitors: fluorescent aptamer quenchers. shares compounds with GRK2 inh. Carboxyfluorescein RNA aptamer on beads, flow cytometry quenching; stronger effect = lower value. fluorescence response (% of DMSO), % at 10 µM. 2,000 tested, under 10 active. AID 504580;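 active = compounds that quench the bead-bound fluorescent RNA probe, cutting fluorescence to under half of the solvent control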;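 note: counterscreen run without GRK2 so only probe quenching by compound is measured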
GRK2 confirm 2: confirmation of human GRK2 inhibitors binding RNA aptamer site | shares compounds with GRK2 inh | bead-bound GRK2, FAM-aptamer displacement, flow cytometry | inhibition of aptamer binding, % at 10 µM | 360 tested, under 10 active;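 active = inhibition of aptamer binding above 40%, about triple the noise seen with nonglowing compounds, on plates passing quality control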;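 note: negative values mostly come from compounds that fluoresce themselves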
FAM quench SP: quenches fluorescent RNA aptamer, GRK2 hit artifact; shares compounds with GRK2 inh; fluorescence response vs DMSO, % at 10 µM; 360 tested, under 10 active; AID 588494; carboxyfluorescein RNA aptamer beads, flow cytometry quenching; stronger effect = lower value;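 active = response vs DMSO under 50%, meaning signal dropped by over half, treated as fluorescence quencher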;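 note: labelled aptamer on streptavidin beads without GRK2 as a quench counter-screen; 100% = bead fluorescence of DMSO wells and lower means quenching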
The depositor's hits bear a star; nt = no result given.

SMILES	Arr AP2 block	Lipid droplet	TAG inh	NTR1 ag	GRK2 inh	Beta2AR agonist	GRK2 inh confirm	FAM quench CP1	others
CC(C)c1ccc(CC(=O)N2CCC2(C)C(=O)NS(=O)(=O)c2ccc(Cl)s2)cc1 (configuration not stated)	nt	nt	2	nt	nt	nt	nt	nt
C=CCN(CC=C)CCOc1cccc(Oc2ccccc2)c1	29	-12	-3	-1	0	0	nt	nt
Nc1cc2cccnc2cc1Cl	-8	nt	-5	nt	nt	3	nt	nt
Cc1ccc(C(=O)Nc2cccc(C(=O)NCc3ccccc3)c2)o1	3	nt	nt	-1	0	-4	-21	98
Cc1ccccc1C1c2[nH]c3ccccc3c2C[C@H]2C(=O)N(C3CCN(Cc4ccccc4)CC3)CC(=O)N12 (some centres not stated)	-8	24	nt	4	0	13	-20	105
Cc1cccc(NC(=O)CNC(=O)c2ccc3nc[nH]c3c2)c1C	-10	nt	3	-1	3	0	nt	nt
CCCN1C(=O)/C(=C/c2ccc(N3CCOCC3)cc2)NC1=S	-10	-2	-15	0	0	13	nt	nt
CC(=O)Oc1ccc(C(=O)[C@H]2[C@H]3C(=O)N(c4cccc5ccccc45)C(=O)[C@H]3[C@@H]3C=CC=NN32)cc1	-2	-2	nt	3	73*	8	nt	nt	GRK2 confirm 2=8;FAM quench SP=101
COc1ccc(-c2nn(-c3ccccc3)cc2/C=C/C(=O)OCC(=O)Nc2cccc(C#N)c2)cc1	1	-24	11	1	4	18	nt	nt
COc1c(Br)cc(Br)cc1/C=C1/C(=O)N=C(N)N1C	5	-16	-1	0	0	0	nt	nt
CS(=O)(=O)N(CCc1ccccc1)CC(=O)Nc1ccc2c(c1)OCO2	22	-1	-28	0	1	1	nt	nt
O=C(CSc1nncc2ccccc12)N1CCCCC1	-21	-34	8	0	0	-9	nt	nt
CN1C(=O)[C@H](Cc2ccc([N+](=O)[O-])cc2)NC1=S	-20	-8	nt	1	0	2	nt	nt
Cn1cc(CN2CCC(N3CCNC(=O)CC3)CC2)c(-c2ccccc2F)n1	7	23	0	2	0	3	nt	nt
CC(=O)Nc1ccc(CNc2nc(NC(C)C)nc3cc(-c4ccccc4)sc23)cc1	nt	nt	23	nt	nt	nt	nt	nt
CN(c1ncc(C(F)(F)F)cc1Cl)N1C(=O)c2cccc([N+](=O)[O-])c2C1=O	2	-15	2	0	57*	-7	0	102
O=c1[nH]c2ccccc2nc1/C=C/c1ccccc1	13	20	-8	4	52*	-4	2	100
Cc1ccc(C(=O)N2CC(=O)Nc3ccc(F)cc3C2c2ccccc2)cc1 (configuration not stated)	7	-1	nt	0	0	6	nt	nt
CCCCN(C)C(=O)CNC(=O)c1nn(-c2ccc(OC)cc2OC)c(=O)c2ccccc12	1	-2	nt	-2	0	-21	-3	101
O=C(CN1CCCN(Cc2ccc(F)cc2Cl)C1=O)NCc1ccccc1	15	-28	nt	1	2	5	nt	nt
Nc1cc(C(=O)OCC(=O)N2CCOCC2)ccc1Cl	2	-53	nt	0	58*	-1	-1	99
CCn1cc(C(=O)NCCCO)c(=O)c2cc(F)c(N3CCN(C)CC3)cc21	9	nt	nt	0	0	-6	nt	nt
CCOc1ccccc1NC(=O)CN(c1ccc(OC)cc1)S(=O)(=O)c1c(C)noc1C	6	nt	nt	3	1	32	nt	nt
COc1ccc(C(=O)O)cc1NC(=S)NC(=O)/C=C/c1ccc(C(C)C)cc1	11	6	nt	9	1	18	nt	nt
CCOC(=O)c1c(NC(=O)CSc2nc3ccccc3c(=O)n2-c2ccc(F)cc2)sc(C(C)=O)c1C	5	17	nt	-2	73*	0	-3	103
SMILES	Arr AP2 block	Lipid droplet	TAG inh	NTR1 ag	GRK2 inh	Beta2AR agonist	GRK2 inh confirm	FAM quench CP1	others
O=C(NCc1ccccc1)c1cc(S(=O)(=O)N2CCCCC2)ccc1N1CCOCC1	10	13	7	0	0	-1	nt	nt
CCN1CCN(CC(=O)N2N=CCC2c2ccccc2)CC1 (configuration not stated)	6	26	12	-1	100*	5	0	100
COc1cccc(NC(=O)Nc2cccc(C)n2)c1	12	-1	nt	5	58*	21	-1	93
Cc1c(C(=O)OC(C)C)sc(N)c1C(=O)OC(C)C	15	-1	nt	9	70*	-3	nt	nt	GRK2 confirm 2=-4;FAM quench SP=97
CC1=C(C(=O)OCC2CCCCC2)C(c2ccc(O)cc2)NC(=O)N1 (configuration not stated)	16	nt	nt	-1	16	-17	-42	192
O=C(CCNC(=O)c1ccc(Cl)cc1)Nc1ncccc1O	10	21	2	2	77*	5	nt	nt	GRK2 confirm 2=-18;FAM quench SP=99
CCOC(=O)c1c(C)n2c3c(cc(C)cc13)CCC2	5	-2	-30	2	86*	-2	-2	92
CC1(C)CC(NC(=S)NC2CC2)CC(C)(C)N1	20	7	-1	-1	69*	-6	0	98
CCC(CC)=NNc1ccc([N+](=O)[O-])cc1[N+](=O)[O-]	2	-24	5	0	61*	2	2	94
CCOc1ccc(N(CC(=O)NCc2ccccc2OC)S(C)(=O)=O)cc1	-3	nt	-2	0	53*	-1	0	98
CCOc1ccc(C(C)=O)cc1N1C(=O)C2C3C=CC(C3)C2C1=O (configuration not stated)	1	-9	nt	0	20	7	nt	nt
Cc1ccc2oc(C(=O)N(C)Cc3ccon3)c(C)c2c1	7	16	nt	0	92*	4	-1	104
CC1CN(S(=O)(=O)c2cccc(C(=O)OCc3cc(=O)oc4cc(O)ccc34)c2)CC(C)O1 (configuration not stated)	-5	-7	-1	12	0	5	nt	nt
CC1(C)OC(C)(C)/C(=C\c2ccc(OCC(N)=O)cc2)C1=O	-2	nt	13	0	0	2	nt	nt
CCC(CC)NC(=O)CN1CCN(S(=O)(=O)c2cccs2)CC1	4	nt	-11	0	nt	-7	nt	nt
CCc1noc(C)c1C(=O)OCC(=O)c1ccc(NC(C)=O)cc1F	6	nt	13	1	3	10	nt	nt

Source: PubChem (several laboratories)
